# Only some compounds are listed: those with a hit (about 1.5% of all), similar ones and a draw of the others.
# TCR-CD3 inh = blocks the human TCR-CD3 interaction. TAMRA-labeled TCR probe fluorescence, biochemical. inhibition, % at 9.4 µM. 360,000 compounds, 0.37% hits. AID 651800; in the data active = inhibition above about 19%;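 note: recombinant mutant TCR 2C K166C tagged with TAMRA read by polarization; 0% = receptor in buffer alone and 100% = receptor with positive control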
# mABHD4 FP = ABHD4 (mouse) inhibition, primary FP screen. Q8VD66. purified mABHD4, FP-Rh probe fluorescence polarization. inhibition, % at 8.92 µM. 370,000 compounds, 0.54% hits. AID 720543;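 active = inhibition exceeding the mean over every tested compound plus 3 SD, cut at about 30% in these data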;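 note: 0% = plate median of compound wells and 100% = S159A mutant with DMSO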
# Target sequence (Q8VD66 whole entry, looked up): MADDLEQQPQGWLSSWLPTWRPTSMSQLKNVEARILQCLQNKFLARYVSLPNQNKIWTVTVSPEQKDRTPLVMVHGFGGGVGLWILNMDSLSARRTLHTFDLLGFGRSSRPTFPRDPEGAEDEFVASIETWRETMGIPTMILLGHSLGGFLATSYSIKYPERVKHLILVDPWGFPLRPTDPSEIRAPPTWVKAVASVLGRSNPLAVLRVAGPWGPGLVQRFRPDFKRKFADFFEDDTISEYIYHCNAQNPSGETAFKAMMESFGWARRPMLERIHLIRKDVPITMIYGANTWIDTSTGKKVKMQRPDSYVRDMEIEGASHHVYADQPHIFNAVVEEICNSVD
#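 Doses – 8.92 µM, single dose · Material – wild-type mouse ABHD4 protein · Replication – single well per compound (singlicate) · Measure – percent inhibition of probe binding, normalized to plate controls · Schedule – 45 min compound pre-incubation plus 60 min probe step, 25 °C · Detection – fluorescence polarization with parallel and perpendicular emission, 525/598 nm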
# HTRA1 inh = HTRA1 (human) protease inhibition. inhibition, % at 5.96 µM. recombinant HTRA1, FP-rhodamine activity-based probe, fluorescence polarization. 340,000 compounds, 0.5% hits; in the data active = inhibition above about 36%;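 note: 0% = enzyme with DMSO and 100% = wells lacking enzyme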
# SIAE inh = inhibitors of human sialic acid acetylesterase SIAE | AID 1053197 | 370,000 compounds, 0.69% hits | SIAE FP-Rh probe binding, fluorescence polarization | inhibition, % at 9.66 µM | Q9HAT2;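 active = inhibition above a cutoff: mean of compounds within the control limits plus 3 SD of those, cut at about 17% in these data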;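 note: 0% = plate median of compound wells and 100% = probe without SIAE protein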
# DAGLB inhibitor = blocks human DAGLB lipase activity; HEK293T DAGLB membrane lysate, EnzChek fluorogenic substrate; 340,000 compounds, 0.059% hits; inhibition, % at 5.17 µM; in the data active = inhibition above about 34%;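 note: 0% = enzyme with vehicle and 100% = wells lacking enzyme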
# ABHD4 confirm = confirmation of mouse ABHD4 inhibitors; shares compounds with mABHD4 FP; 1,800 compounds, 55% hits; purified mABHD4, FP-Rh probe fluorescence polarization; AID 720658; inhibition, % at 8.92 µM;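 active = mean inhibition across replicates above the hit cutoff set in the primary screen, cut at about 30% in these data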;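 note: 0% = wild-type ABHD4 with DMSO and 100% = catalytically dead S159A mutant with DMSO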
# Numbers without * were called inactive; . = no result shown.
SMILES,TCR-CD3 inh,mABHD4 FP,HTRA1 inh,SIAE inh,DAGLB inhibitor,ABHD4 confirm
CC1=C(C(=O)NCc2ccco2)C2(CCC(C)CC2)OC1=O (configuration not stated),-9,31*,-6,0,1,-5
Cc1ccc(C(=O)N2CCC[C@@H]2C(=O)N2CCC[C@@H]2C(=O)NCc2ccccc2)cc1C,5,2,.,-3,.,.
COC(=O)[C@@]12C[C@@H](CC(=O)NCc3cccc(C(F)(F)F)c3)C(=O)N(Cc3ccccc3)C1=CCC(C)(C)C2,-7,-9,.,-3,.,.
C=CCSC1=N/C(=C\c2cc(OCC)c(OC(C)=O)c([N+](=O)[O-])c2)C(=O)S1,6,37*,28,-11,31,85*
O=c1c2ccccc2[nH]c2ccc(O)cc12,11,41*,19,11,-1,26
C=CCSC1=N/C(=C\c2sccc2C)C(=O)S1,0,9,-12,-3,-7,.
CC(C)C[C@@H]1CN=C(N)N1C[C@@H]1CCCN1C[C@@H](C(C)C)N1C[C@@H](Cc2ccccc2)N(CCc2ccc(Cl)c(Cl)c2)C1=N,4,34*,1,6,1,22
O=C1CCn2c1c(O)c1ccccc1c2=O,-5,8,7,-2,-4,.
Cc1nn(-c2ccccc2)c(N2CCCC2)c1/C=N/NC(=S)Nc1ccccc1C(F)(F)F,-2,54*,-2,6,-3,57*
Oc1ccc(N2CCN(Cc3c(-c4ccccc4)nc4ccccn34)CC2)cc1,3,31*,17,6,2,-3
COCCN1C[C@@H](CO)O[C@@H](n2cnc3c(NCc4ccc(F)cc4)ncnc32)C1,-2,5,.,-4,.,.
COc1cccc(N2CCN(CC(=O)NCc3ccc(F)cc3)CC2)c1,.,6,.,-1,.,.
CC(=O)Nc1ccc(Nc2nc3ccccc3nc2NS(=O)(=O)c2ccc(Cl)c([N+](=O)[O-])c2)cc1,4,49*,32,16,14,68*
CN1NC(=O)c2ccccc2NC1=S,4,-4,.,-3,.,.
O=c1ccc2nc3ccccc3sc-2c1,14,66*,.,13,.,37*
COC(=O)C1=C(C)N(Cc2cccc(C(F)(F)F)c2)C(=NCc2cc(OC)c(OC)c(OC)c2)NC1CCc1ccccc1 (configuration not stated),-6,10,.,-1,.,.
COC(=O)C1=C(C)N(Cc2ccc(C(F)(F)F)cc2)C(=NCc2ccccc2C(F)(F)F)NC1c1ccc(F)cc1 (configuration not stated),-3,24,.,2,.,.
CCOC(=O)c1c(-c2ccccc2)[nH]c2ccc(O)cc12,-6,31*,-9,5,-1,42*
Cc1ccc(S(=O)(=O)N2CCCc3nc(-c4ccccc4)ccc32)cc1,9,-10,.,0,.,.
COC(=O)[C@]12C[C@H](CC(=O)N3CCC(c4ccccc4)CC3)C(=O)N(CCC3=CCCCC3)C1=C[C@H](COCc1ccccc1)O[C@@H]2C,5,-4,.,-3,.,.
CCN=C1NC(c2cccc(Cl)c2)C(C(=O)OC)=C(C)N1Cc1ccccc1C(F)(F)F (configuration not stated),2,11,.,5,.,.
COc1cccc(CNS(=O)(=O)c2c(C)nc3sccn3c2=O)c1,5,65*,4,0,0,-3
O=C(NC1CCCCN(Cc2cccc(C(F)(F)F)c2)C1=O)c1ccc(Cl)cc1 (configuration not stated),.,-9,.,4,.,.
Nc1cccc2[nH]c(=O)c3ccccc3c12,3,31*,9,16,1,12
O=C1/C(=C\c2ccc(-c3ccccc3Cl)o2)SC(=S)N1CC1CCCO1 (configuration not stated),-3,-1,0,4,-2,.
SMILES,TCR-CD3 inh,mABHD4 FP,HTRA1 inh,SIAE inh,DAGLB inhibitor,ABHD4 confirm
O=C(NCc1ccco1)C1CCCN(S(=O)(=O)c2ccccc2[N+](=O)[O-])C1 (configuration not stated),.,2,.,-1,.,.
CC(=O)Nc1ccc(S(=O)(=O)Nc2nc3ccccc3nc2Nc2ccc(C(=O)O)c(O)c2)cc1,19,43*,34,-24,3,43*
COc1ccc(-c2c(C(=O)c3ccc(Br)cc3)[nH]c(N)c2C(=O)NCCc2c[nH]c3ccccc23)cc1OC,3,33*,.,8,.,24
CCCCCCCCCCOC(=O)Cn1c(COc2ccccc2)[n+](C)c2ccccc21,2,30*,20,0,7,33*
CCC(C(=O)OCc1csc(CC(=O)Nc2ccccc2C)n1)c1ccccc1 (configuration not stated),-2,30*,-14,-4,-6,17
O=[N+]([O-])c1cc(C(F)(F)F)cc([N+](=O)[O-])c1NCCCN1CCOCC1,1,1,-6,5,1,.
Cc1ccc([C@H]2C[C@]34CN(Cc5ccccc5)S(=O)(=O)[C@H]3C[C@H]2O4)cc1,-3,-1,.,3,.,.
CCC(CO)Oc1cc(NCc2ccc(C(C)(C)C)cc2)c2ncn(C(C)C)c2c1 (configuration not stated),10,30*,14,4,1,34*
Cc1cc(Nc2cccc([N+](=O)[O-])c2)cc(=O)n1-c1cccc([N+](=O)[O-])c1,2,0,.,0,.,.
CCCCCC(=O)Nc1cc(S(=O)(=O)O)cc2cc(S(=O)(=O)O)cc(O)c12,16,49*,23,11,0,64*
C=CCSC1=N/C(=C\C=C\c2ccco2)C(=O)S1,16,64*,24,13,4,7
COCCCN1C(=O)[C@H](CC(=O)NCCC(C)C)[C@]2(C(=O)OC)CCCCC=C12,.,3,.,5,.,.
COc1ccc(CCC(=O)OCc2csc(CC(=O)Nc3ccccc3C)n2)cc1,1,36*,-10,-4,0,19
COc1cc(C(=O)N/N=C/c2ccc(OC(=O)c3cccc(C)c3)cc2)ccc1O,-1,-19,-51,12,2,.
Cc1ccc(/C=C2\SC(=S)N(CC3CCCO3)C2=O)o1 (configuration not stated),-7,30*,8,5,2,-16
Cc1[nH]c2ccccc2c1CC(=O)Nc1ccc(N(C)c2cccnc2)c(-c2ccc(F)c(F)c2)c1,-4,19,.,8,.,.
C[C@H](O)[C@@H]1CN2CCc3c([nH]c4cccc(-c5ccc6c(c5)OCO6)c34)[C@@H]2C[C@@H]1N(C)C(=O)c1ccco1,.,3,.,2,.,.
COCCNC(=O)C1Nc2ccc(C(F)(F)F)cc2C2C=CCC12 (configuration not stated),-4,33*,30,8,3,0
Nc1[nH]c(C(=O)c2ccc(Br)cc2)c(-c2ccc(F)cc2)c1C(=O)NCCc1c[nH]c2ccccc12,-1,33*,.,6,.,26
Cc1ccc(NC(=S)NNC(=O)c2cnccn2)cc1,.,52*,.,12,.,59*
COc1cccc(/C=N/Nc2snc(SC)c2C#N)c1O,5,33*,6,-24,1,23
COc1ccc(C2CC(=O)C(c3cccc(C)c3)=CN2Cc2ccccc2)cc1 (configuration not stated),-1,6,.,-2,.,.
CCc1ccc(S(=O)(=O)Nc2cc(SCC(=O)O)c(O)c3ccccc23)cc1,0,31*,30,7,-5,45*
Nc1c(O)ccc2c1C(=O)c1ccccc1C2=O,-12,45*,.,1,.,47*
